# Legend:
# [1] = Rate constant (Kobs) obtained from IR spectroscopy
# [2] = Geometrical mean of MIC calculated from MIC values for Escherichia coli NIHJ JC-2 and Klebsiella pneumoniae SRL-1; type: functional
# Summary of the method: (§1)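 Agar dilution on sensitivity test agar with serial twofold antibiotic dilutions. Overnight tryptosoy broth cultures of E. coli NIHJ JC-2 and K. pneumoniae SRL-1 were diluted to about 10^6 cells/mL in the same broth, and one loopful was inoculated. Plates were incubated at 37 °C for 18–20 h. MIC was the lowest concentration inhibiting visible growth. The value is the geometric mean of the two strains' MICs.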
# [3] = Dissociation constant (Kobs) obtained from IR spectroscopy; f = Not detected; type: physicochemical
# [4] = Geometrical mean of MIC calculated from MIC values for Escherichia coli NIHJ JC-2 and Klebsiella pneumoniae SRL-1.; type: functional
# Summary of the method: as §1
SMILES,10^2 kobsd (h^-1) [1],MIC [2],Log k [3],MIC [4]
O=C(Cc1ccccc1)NC1C(=O)N2C(C(=O)[O-])=CCSC12.[Na+] (stereo not given),3.1 hr-1,8.85 µg/mL,–,–
CC1=C(C(=O)[O-])N2C(=O)C(NC(=O)Cc3ccccc3)C2SC1.[Na+] (stereo not given),1.36 hr-1,70.7 µg/mL,–,–
O=C(Cc1cccs1)[N-]C1C(=O)N2C(C(=O)[O-])=C(C[n+]3ccccc3)CSC12.[Na+] (stereo not given),47.3 obs,–,–,–
CC(=O)OCC1=C(C(=O)[O-])N2C(=O)C(NC(=O)Cc3cccs3)C2SC1.[Na+] (stereo not given),11.1 hr-1,25 µg/mL,–,–

# The next lines start with the values.
10^2 kobsd (h^-1) [1],MIC [2],Log k [3],MIC [4],SMILES
46.5 hr-1,8.84 µg/mL,–,–,CS(=O)(=O)OC1=C(C(=O)[O-])N2C(=O)C(NC(=O)Cc3ccccc3)C2SC1.[Na+] (stereo not given)
–,–,Not detected,17.7 µg/mL,COC1=C(C(=O)[O-])N2C(=O)C(NC(=O)Cc3ccccc3)C2SC1.[Na+] (stereo not given)
15.2 hr-1,12.5 µg/mL,–,–,O=C(Cc1ccccc1)NC1C(=O)N2C(C(=O)[O-])=C(Cl)CSC12.[Na+] (stereo not given)
1.82 hr-1,> 100 µg/mL,–,–,CCOC(=O)CC1=C(C(=O)[O-])N2C(=O)C(NC(=O)Cc3ccccc3)C2SC1.[Na+] (stereo not given)

# From ChEMBL document CHEMBL1122539, “3-Substituent effect and 3-methylene substituent effect on the structure-reactivity relationship of 7 beta-(acylamino)-3-cephem-4-carboxylic acid derivatives studied by carbon-13 and IR spectroscopies” (J Med Chem, 1984)
